According to ChEMBL document CHEMBL1149351, “4-Amino-2-alkyl-butyramides as small molecule CCR2 antagonists with favorable pharmacokinetic properties” (Bioorg Med Chem Lett, 2006):

How the values were obtained:
[1] = target: T1, C-C chemokine receptor type 2 (Homo sapiens, UniProt P41597); test: Displacement of [125I]MCP-1 from human CCR2b expressed in CHO cells; type: cell-based
Target sequence in this assay (P41597 whole entry): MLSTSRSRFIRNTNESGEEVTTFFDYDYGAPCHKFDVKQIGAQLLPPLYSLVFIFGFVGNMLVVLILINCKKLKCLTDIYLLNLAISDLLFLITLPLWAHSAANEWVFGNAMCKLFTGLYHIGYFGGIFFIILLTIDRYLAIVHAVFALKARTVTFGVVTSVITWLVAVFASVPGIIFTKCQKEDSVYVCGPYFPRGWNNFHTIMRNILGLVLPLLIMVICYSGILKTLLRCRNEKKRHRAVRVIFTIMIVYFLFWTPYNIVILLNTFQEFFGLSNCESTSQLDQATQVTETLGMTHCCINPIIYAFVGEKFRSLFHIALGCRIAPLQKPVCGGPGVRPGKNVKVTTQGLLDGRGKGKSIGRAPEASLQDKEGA

[2] = target: T1, C-C chemokine receptor type 2; test: Displacement of [125I]MCP-1 from human CCR2b expressed in human monocyte cells; type: cell-based
Method in brief: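 Human monocytes (5 × 10⁴) incubated with ¹²⁵I-hMCP-1 (20–50 pM; 2200 Ci/mmol) plus varying unlabeled competitor, 60 min at room temperature, in 50 mM HEPES, 5 mM MgCl₂, 1 mM CaCl₂, pH 7.4. Stopped by filtration on PEI-presoaked GF/B filters, washed with 25 mM HEPES pH 7.5/500 mM NaCl, then scintillation counted. Means of at least two separate experiments.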
Target sequence in this assay (P41597 whole entry): as above

[3] = target: T1, C-C chemokine receptor type 2; test: Inhibition of [125I]MCP-1 binding to human CCR2b expressed in human monocyte cells at 1 uM; type: cell-based
Method in brief: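 Competition binding on human monocytes (5 × 10⁴ cells) with ¹²⁵I-hMCP-1 (20–50 pM) in 50 mM HEPES, 5 mM MgCl₂, 1 mM CaCl₂, pH 7.4, for 60 min at room temperature. Stopped by filtration through filters presoaked in 0.1% polyethyleneimine, washed with 25 mM HEPES pH 7.5 plus 500 mM NaCl. Bound label read by scintillation counting. Mean of at least two separate experiments.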
Target sequence in this assay (P41597 whole entry, looked up): as the sequence (P41597 whole entry) above

[4] = target: T1, C-C chemokine receptor type 2; test: Inhibition of [125I]MCP-1 binding to human CCR2b expressed in CHO cells at 1 uM; type: cell-based
Target sequence in this assay (P41597 whole entry, looked up): as the sequence (P41597 whole entry) above

[5] = target: T1, C-C chemokine receptor type 2; test: Activity at CCR2b by calcium flux based FLIPR assay in CHO cells; type: functional, cell-based
Target sequence in this assay (P41597 whole entry): as above

Rattus norvegicus [6] = test: AUC in Sprague-Dawley rat at 1 mg/kg, iv; type: ADME, organism-based, Plasma; design: dose 1 mg/kg, route intravenous; conditions: in vivo
[7] = Volume of distribution in Sprague-Dawley rat at 1 mg/kg, iv; type: ADME, organism-based; design: dose 1 mg/kg, route intravenous; conditions: in vivo, read-out: Vdss
Rattus norvegicus [8] = test: AUC in Sprague-Dawley rat at 3 mg/kg, po; type: ADME, organism-based, Plasma; design: dose 3 mg/kg, route oral; conditions: in vivo
[9] = target: C-C chemokine receptor type 8 (Homo sapiens) (UniProt P51685); test: Inhibition of CCR8 at 1 uM
Sequence of C-C chemokine receptor type 8 (Homo sapiens) (P51685 whole entry): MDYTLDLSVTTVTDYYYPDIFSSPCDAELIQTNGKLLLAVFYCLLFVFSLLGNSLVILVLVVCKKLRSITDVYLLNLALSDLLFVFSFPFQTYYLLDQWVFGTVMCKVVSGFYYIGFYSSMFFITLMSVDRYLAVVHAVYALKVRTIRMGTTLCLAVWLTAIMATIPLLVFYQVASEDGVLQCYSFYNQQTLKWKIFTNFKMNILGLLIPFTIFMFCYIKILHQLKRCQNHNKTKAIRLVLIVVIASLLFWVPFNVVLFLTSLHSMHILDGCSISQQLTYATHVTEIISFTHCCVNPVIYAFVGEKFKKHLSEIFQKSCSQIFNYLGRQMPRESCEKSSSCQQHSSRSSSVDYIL

[10] = target: T2, C-C chemokine receptor type 3 (Homo sapiens) (UniProt P51677); test: Inhibition of human CCR3 at 4 uM
T2 sequence (whole entry): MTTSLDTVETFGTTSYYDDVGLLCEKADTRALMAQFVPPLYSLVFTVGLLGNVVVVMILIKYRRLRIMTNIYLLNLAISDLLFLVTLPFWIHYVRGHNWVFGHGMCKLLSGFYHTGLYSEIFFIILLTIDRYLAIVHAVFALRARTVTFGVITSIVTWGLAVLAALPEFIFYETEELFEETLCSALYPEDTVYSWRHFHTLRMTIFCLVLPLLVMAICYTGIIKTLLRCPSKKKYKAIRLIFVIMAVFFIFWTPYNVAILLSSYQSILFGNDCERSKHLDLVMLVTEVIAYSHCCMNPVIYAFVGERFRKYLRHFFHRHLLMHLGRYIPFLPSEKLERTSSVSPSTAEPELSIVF

[11] = target: T3, C-C chemokine receptor type 1 (Homo sapiens) (UniProt P32246); test: Inhibition of human CCR1 at 1 uM
T3 sequence (whole entry): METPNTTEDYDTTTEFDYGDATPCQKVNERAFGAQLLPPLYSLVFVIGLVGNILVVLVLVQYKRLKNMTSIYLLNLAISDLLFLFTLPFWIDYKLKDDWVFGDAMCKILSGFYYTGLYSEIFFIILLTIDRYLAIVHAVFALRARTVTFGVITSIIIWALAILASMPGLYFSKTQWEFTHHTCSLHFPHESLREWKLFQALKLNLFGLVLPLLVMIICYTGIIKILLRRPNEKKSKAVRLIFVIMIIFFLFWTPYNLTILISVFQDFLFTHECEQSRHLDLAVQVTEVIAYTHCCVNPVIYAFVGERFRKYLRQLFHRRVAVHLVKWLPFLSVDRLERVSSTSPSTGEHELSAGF

Rattus norvegicus [12] = test: Tmax in Sprague-Dawley rat at 3 mg/kg, po; type: ADME, organism-based; design: dose 3 mg/kg, route oral; conditions: in vivo
[13] = target: C-C chemokine receptor type 5 (Homo sapiens) (UniProt P51681); test: Inhibition of CCR5 at 1 uM
Sequence of C-C chemokine receptor type 5 (Homo sapiens) (P51681 whole entry, looked up): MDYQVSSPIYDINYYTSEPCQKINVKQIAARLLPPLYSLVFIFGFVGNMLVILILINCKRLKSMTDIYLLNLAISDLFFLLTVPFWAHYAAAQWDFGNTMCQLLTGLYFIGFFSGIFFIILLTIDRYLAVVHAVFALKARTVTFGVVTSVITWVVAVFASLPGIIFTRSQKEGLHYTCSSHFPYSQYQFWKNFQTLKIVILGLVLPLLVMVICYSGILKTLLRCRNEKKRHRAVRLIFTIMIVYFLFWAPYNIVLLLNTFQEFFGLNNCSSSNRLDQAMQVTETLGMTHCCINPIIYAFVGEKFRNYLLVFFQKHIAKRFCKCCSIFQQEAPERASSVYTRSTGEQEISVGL

[14] = Cmax in Sprague-Dawley rat at 3 mg/kg, po; type: ADME, organism-based; design: dose 3 mg/kg, route oral; conditions: in vivo
Rattus norvegicus [15] = test: Oral bioavailability in Sprague-Dawley rat at 3 mg/kg, po; type: ADME, organism-based; conditions: in vivo
[16] = Half life in Sprague-Dawley rat at 1 mg/kg, iv; type: ADME, organism-based; design: dose 1 mg/kg, route intravenous; conditions: in vivo
[17] = target: C-X-C chemokine receptor type 4 (Homo sapiens) (UniProt P61073); test: Inhibition of human CXCR4 at 1 uM
Sequence of C-X-C chemokine receptor type 4 (Homo sapiens) (P61073 whole entry): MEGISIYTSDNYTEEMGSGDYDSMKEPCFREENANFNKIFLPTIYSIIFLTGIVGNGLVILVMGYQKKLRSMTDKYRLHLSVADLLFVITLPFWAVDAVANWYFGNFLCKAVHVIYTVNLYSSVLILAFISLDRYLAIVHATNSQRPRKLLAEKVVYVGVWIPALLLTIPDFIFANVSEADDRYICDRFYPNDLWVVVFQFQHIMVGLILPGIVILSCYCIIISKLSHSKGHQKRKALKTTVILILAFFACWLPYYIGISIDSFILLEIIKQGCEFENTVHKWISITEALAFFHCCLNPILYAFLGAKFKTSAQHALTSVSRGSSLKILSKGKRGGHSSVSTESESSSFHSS

[18] = Clearance in Sprague-Dawley rat at 1 mg/kg, iv; type: ADME, organism-based; design: dose 1 mg/kg, route intravenous; conditions: in vivo

Row | SMILES | IC50 [1] | IC50 [2] | other results
1 | CS(=O)(=O)NC(CCN1CCC2(C=Cc3ccccc32)CC1)C(=O)NCc1cc(C(F)(F)F)cc(C(F)(F)F)c1 (stereo not drawn) | 244 nM |  | 
2 | CC(O)C(CCN1CC[C@@]2(C=Cc3ccccc32)[C@@H](C)C1)C(=O)NCc1cc(C(F)(F)F)cc(C(F)(F)F)c1 (stereo partly drawn) |  | 48 nM | 
3 | COC(=O)NC(CCN1CCC2(C=Cc3ccccc32)CC1)C(=O)NCc1cc(C(F)(F)F)cc(C(F)(F)F)c1 (stereo not drawn) | 805 nM |  | 
4 | O=C(CCCN1CCC2(C=Cc3ccccc32)CC1)NCc1cc(C(F)(F)F)cc(C(F)(F)F)c1 | 570 nM |  | inhibition [3]: 80%
5 | C[C@H]1CN(CC[C@H](C(=O)NCc2cc(C(F)(F)F)cc(C(F)(F)F)c2)c2ccc(F)cc2)CC[C@@]12C=Cc1ccccc12 | 67 nM |  | 
6 | O=CNC(CCN1CCC2(C=Cc3ccccc32)CC1)C(=O)NCc1cc(C(F)(F)F)cc(C(F)(F)F)c1 (stereo not drawn) |  |  | inhibition [4]: 25%
7 | O=C(NCc1cc(C(F)(F)F)cc(C(F)(F)F)c1)C(CCN1CCC2(C=Cc3ccccc32)CC1)Cc1ccccc1 (stereo not drawn) | 298 nM | 232 nM | 
8 | CCC[C@H](CCN1CCC(c2ccccc2)CC1)C(=O)NCc1cc(C(F)(F)F)cc(C(F)(F)F)c1 | 126 nM | 42 nM | 
9 | C[C@H]1CN(CC[C@H](C(=O)NCc2cc(C(F)(F)F)cc(C(F)(F)F)c2)C2CCC2)CC[C@@]12C=Cc1ccccc12 | 28 nM | 12 nM | IC50 [5]: 11 nM
10 | O=C1NCC(C(=O)NC(CCN2CCC3(C=Cc4ccccc43)CC2)C(=O)NCc2cc(C(F)(F)F)cc(C(F)(F)F)c2)N1 (stereo not drawn) | 525 nM |  | 
11 | CC(C)[C@@H](CCN1CCC2(C=Cc3ccccc32)CC1)C(=O)NCc1cc(C(F)(F)F)cc(C(F)(F)F)c1 | 349 nM | 72 nM | 
12 | CC(=O)N1CCCC(C(CCN2CCC3(C=Cc4ccccc43)CC2)C(=O)NCc2cc(C(F)(F)F)cc(C(F)(F)F)c2)C1 (stereo not drawn) | 660 nM | 80 nM | 
13 | O=C(NCc1cc(C(F)(F)F)cc(C(F)(F)F)c1)C(CCN1CCC2(C=Cc3ccccc32)CC1)NS(=O)(=O)c1cccs1 (stereo not drawn) |  |  | inhibition [4]: 20%
14 | NC(CCN1CCC2(C=Cc3ccccc32)CC1)C(=O)NCc1cc(C(F)(F)F)cc(C(F)(F)F)c1 (stereo not drawn) |  |  | inhibition [4]: 33%
15 | O=C(NCc1cc(C(F)(F)F)cc(C(F)(F)F)c1)[C@@H](CCN1CCC(c2ccccc2)CC1)C1CC1 | 285 nM | 129 nM | 
16 | O=C(NCc1cc(C(F)(F)F)cc(C(F)(F)F)c1)[C@@H](CCN1CCC(c2ccc(F)cc2)CC1)C1CC1 | 280 nM | 72 nM | 
17 | C[C@H]1CN(CC[C@@H](C(=O)NCc2cc(C(F)(F)F)cc(C(F)(F)F)c2)C2CC2)CC[C@@]12C=Cc1ccccc12 | 80 nM | 13 nM | 
18 | C[C@H]1CN(CCCC(=O)NCc2cc(C(F)(F)F)cc(C(F)(F)F)c2)CC[C@@]12C=Cc1ccccc12 | 173 nM | 93 nM | 

Row | SMILES | IC50 [1] | IC50 [2] | other results
19 | CS(=O)(=O)N1CCCC(C(CCN2CCC3(C=Cc4ccccc43)CC2)C(=O)NCc2cc(C(F)(F)F)cc(C(F)(F)F)c2)C1 (stereo not drawn) | 783 nM |  | inhibition [3]: 70%
20 | O=C(NCc1cc(C(F)(F)F)cc(C(F)(F)F)c1)C(CCN1CCC2(C=Cc3ccccc32)CC1)NS(=O)(=O)C(F)(F)F (stereo not drawn) | 125 nM |  | 
21 | CC[C@H]1CN(CC[C@H](C(=O)NCc2cc(C(F)(F)F)cc(C(F)(F)F)c2)c2ccc(F)cc2)CC[C@@]12C=Cc1ccccc12 | 437 nM |  | 
22 | COC(=O)C[C@@H](CCN1CCC(c2ccccc2)CC1)C(=O)NCc1cc(C(F)(F)F)cc(C(F)(F)F)c1 |  |  | inhibition [4]: 38%
23 | C[C@H]1CN(CC[C@H](C(=O)NCc2cc(C(F)(F)F)cc(C(F)(F)F)c2)C2CC2)CC[C@@]12C=Cc1ccccc12 | 14 nM | 4 nM | AUC (Rattus norvegicus [6]): 4.17 µM·h; Vd [7]: 2.19 L/kg; AUC (Rattus norvegicus [8]): 4.08 µM·h; inhibition [9]: 9%; inhibition [10]: 3%; inhibition [11]: -5%; Tmax (Rattus norvegicus [12]): 4.67 µM; inhibition [13]: 38%; IC50 [5]: 4 nM; Cmax [14]: 1580 nM; F (Rattus norvegicus [15]): 98%; half-life [16]: 4.11 h; inhibition [17]: 8%; clearance [18]: 7.36 mL/min/kg
24 | C=CC[C@H](CCN1CCC(c2ccccc2)CC1)C(=O)NCc1cc(C(F)(F)F)cc(C(F)(F)F)c1 | 642 nM | 216 nM | 
25 | CC(C)[C@H](CCN1CCC2(C=Cc3ccccc32)CC1)C(=O)NCc1cc(C(F)(F)F)cc(C(F)(F)F)c1 | 204 nM | 47 nM | 
26 | C[C@@H](CCN1CCC2(C=Cc3ccccc32)CC1)C(=O)NCc1cc(C(F)(F)F)cc(C(F)(F)F)c1 | 605 nM | 86 nM | 
27 | C=CC[C@H](CCN1CCC2(C=Cc3ccccc32)CC1)C(=O)NCc1cc(C(F)(F)F)cc(C(F)(F)F)c1 | 193 nM | 37 nM | 
28 | O=C(NCc1cc(C(F)(F)F)cc(C(F)(F)F)c1)C(CCN1CCC2(C=Cc3ccccc32)CC1)NS(=O)(=O)c1ccccc1 (stereo not drawn) |  |  | inhibition [4]: 7%
29 | CC(O)C(CCN1CCC(c2ccc(F)cc2)CC1)C(=O)NCc1cc(C(F)(F)F)cc(C(F)(F)F)c1 (stereo not drawn) |  | 462 nM | 
30 | COC(=O)C[C@H](CCN1CCC(c2ccccc2)CC1)C(=O)NCc1cc(C(F)(F)F)cc(C(F)(F)F)c1 |  |  | inhibition [4]: 42%
31 | O=C(NCc1cc(C(F)(F)F)cc(C(F)(F)F)c1)[C@@H](CCN1CCC2(C=Cc3ccccc32)CC1)C1CC1 | 98 nM | 15 nM | 
32 | O=C(NCc1cc(C(F)(F)F)cc(C(F)(F)F)c1)C(CCN1CCC2(C=Cc3ccccc32)CC1)C1CCCCC1 (stereo not drawn) | 160 nM | 73 nM | 
33 | C[C@H](CCN1CCC2(C=Cc3ccccc32)CC1)C(=O)NCc1cc(C(F)(F)F)cc(C(F)(F)F)c1 | 231 nM | 37 nM | 
34 | C[C@H]1CN(CC[C@H](CC2CC2)C(=O)NCc2cc(C(F)(F)F)cc(C(F)(F)F)c2)CC[C@@]12C=Cc1ccccc12 | 25 nM | 9 nM | IC50 [5]: 3 nM
35 | O=C(NCc1cc(C(F)(F)F)cc(C(F)(F)F)c1)C(CCN1CCC2(C=Cc3ccccc32)CC1)C1CC1 (stereo not drawn) | 69 nM | 38 nM | 
36 | CC(=O)Nc1ncc(S(=O)(=O)NC(CCN2CCC3(C=Cc4ccccc43)CC2)C(=O)NCc2cc(C(F)(F)F)cc(C(F)(F)F)c2)s1 (stereo not drawn) |  |  | inhibition [4]: 45%
